Assay results of several laboratories.
Transmembrane protease serine 6: Transmembrane protease serine 6 (Homo sapiens, UniProt Q8IU80)
AGTR1: Type-1 angiotensin II receptor (AGTR1, Homo sapiens, UniProt P30556)
EGFR: Epidermal growth factor receptor (EGFR, Homo sapiens, UniProt P00533)
NPY1R: Neuropeptide Y receptor type 1 (NPY1R, Homo sapiens, UniProt P25929)
SRPK3: SRSF protein kinase 3 (SRPK3, Homo sapiens, UniProt Q9UPE1)

SMILES	target	test	setting	inhibition [%]
CN1CCN(CCOc2ccc3occc(=O)c3c2)CC1	Transmembrane protease serine 6	enzyme activity, inhibitor, fluorescence	10 µM	6
COc1cc(Nc2ncc(F)c(Nc3ccc4c(n3)NC(=O)C(C)(C)O4)n2)cc(OC)c1OC	Serine/threonine-protein kinase TAO1 (TAOK1, Homo sapiens, UniProt Q7L7X3)	binding	10 µM	92
c1ccc(C(NCCNC(c2ccccc2)c2ccccc2)c2ccccc2)cc1	AGTR1	cell-free assay	10 µM	40
O=c1ccoc2ccc(OCCCCN3CCCCC3)cc12	Transmembrane protease serine 6	enzyme activity, inhibitor, fluorescence	10 µM	12
CCN(CC)CCCC[C@H](NC(=O)[C@H](CC(C)C)NC(=O)[C@H](C)NC(=O)[C@H](Cc1ccccc1)NC(=O)c1ccc(C(C)(C)C)cc1)C(=O)N[C@@H](CO)C(=O)OC	AGTR1	ligand displacement, radioligand	10 µM	-4
COc1ccc(S(=O)(=O)N2CCCCC2)cc1C	AGTR1	ligand displacement, radioligand	10 µM	< 30
CC(C)CC(CC(=O)NO)N=[N+]=[N-] (centres unmarked)	Endoplasmic reticulum aminopeptidase 2 (ERAP2, Homo sapiens, UniProt Q6P179)	enzyme activity, inhibitor, fluorescence	300 µM	21
O=C(Nc1cccnn1)N1CCN([C@@H]2CCOc3cc(C(F)(F)F)ccc32)CC1	Vasopressin V2 receptor (AVPR2, Homo sapiens, UniProt P30518)	cell-free assay	20 µM	-4
C#Cc1n[nH]c2c(-c3cn([C@@H](C)c4ccccc4)c(=O)[nH]c3=O)cc(F)cc12	EGFR	enzyme activity, inhibitor	0.1 µM	0.9
CN1CCN(CCCCOc2ccc3occc(=O)c3c2)CC1	Transmembrane protease serine 6	enzyme activity, inhibitor, fluorescence	10 µM	11
CC(C)N1CCC[C@H]1CNC(=O)c1cn(C2CCCC2)c(=O)c2c1c1ccccc1n2C	NPY1R	ligand displacement, radioligand	10 µM	5
C#Cc1n[nH]c2c(-c3cn(C(C)c4ccccn4)c(=O)[nH]c3=O)cc(F)cc12 (centres unmarked)	EGFR	enzyme activity, inhibitor	1 µM	-3.8
Cn1cc(-c2cccc(N3CCc4c(sc5c4CC(C)(C)C5)C3=O)c2CO)cc(Nc2ccncn2)c1=O	SRPK3	enzyme activity, inhibitor	1 µM	9
Cc1ncc(C)n2nc(/C=C/c3nc(N4CCCC4)cc(N4CCOCC4)n3)nc12	Beta-secretase 1 (BACE1, Homo sapiens, UniProt P56817)	enzyme activity, inhibitor	10 µM	4
Cn1cc(-c2cc(F)cc(N3CCn4c(cc5c4CCCC5)C3=O)c2CO)cc(Nc2ccc(N3CCN(C4COC4)CC3)cn2)c1=O	SRPK3	enzyme activity, inhibitor	0.1 µM	15
CCCCCCCCCCCC(=O)OC[C@@H](COP(=O)(O)OCCNC(=O)c1ccc(Cn2c(=O)[nH]c3c(N)nc(OCCOC)nc32)cc1)OC(=O)CCCCCCCCCCC	NPY1R	ligand displacement, radioligand	10 µM	11
CN(CCN1CCC(OC(=O)Nc2ccccc2-c2ccccc2)CC1)C(=O)c1ccc(CN2CCC(C(N)=O)CC2)cc1	AGTR1	ligand displacement, radioligand	1 µM	3
C[C@H](C(=O)N[C@H]1COc2ccccc2[C@@H]1S(C)(=O)=O)c1ccc(F)cc1	AGTR1	cell-free assay	10 µM	-6
COCc1c(-c2cc3cc(C)cc(OC)c3s2)c2c(N)ncnn2c1CN1CCNC(=O)C1	Serine/threonine-protein kinase Nek5 (NEK5, Homo sapiens, UniProt Q6P3R8)	cell-free assay, competition with immobilised ligand	1 µM	90.1
OC[C@@]12C[C@@H]1[C@@H](n1cnc3c(NC(C4CCCC4)C4CCCC4)nc(Cl)cc31)[C@H](O)[C@@H]2O	Adenosine receptor A3 (ADORA3, Homo sapiens, UniProt P0DMS8)	ligand displacement, radioligand	10 µM	35
